Experimental data: ChEMBL document CHEMBL2440017, “Discovery of a potent, selective, and orally bioavailable histamine H3 receptor antagonist SAR110068 for the treatment of sleep-wake disorders” (Bioorg Med Chem Lett, 2013)
In brackets after ≈: the same amount, converted by molar mass.

Columns and labels:
[1] = Biotransformation in human microsomes; type: ADME, Microsome; conditions: read-out: Activity
How it was run: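 Percentage biotransformation measured in human liver microsomes in vitro.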

[2] = test system: Plasma; assay: Metabolic stability in human plasma; type: ADME, cell-free
How it was run: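 Compound stability measured in plasma of each species in vitro.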

[3] = Metabolic stability in rat microsomes; type: ADME, Microsome
How it was run: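 Percentage biotransformation measured in vitro in liver microsomes of each species.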

[4] = Elimination half life in Sprague-Dawley rat brain at 10 mg/kg, po; type: ADME, organism-based; set-up: dose 10 mg/kg, route oral; conditions: read-out: beta t1/2 (converted)
How it was run: (§1)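 Oral gavage at 10 mg/kg to male OF1 mice (vehicle 5% DMSO/0.5% MC/0.2% Tween80, 1.0 mg/mL) or male Sprague-Dawley rats (vehicle 0.5% MC/0.2% Tween80, 1.0 mg/mL). Plasma and brain exposure and half-life determined.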

[5] = target: Sigma non-opioid intracellular receptor 1 (Homo sapiens) (UniProt Q99720); assay: Inhibition of sigma 1 receptor (unknown origin) at 10 uM
Sigma non-opioid intracellular receptor 1 (Homo sapiens), sequence (Q99720 whole entry): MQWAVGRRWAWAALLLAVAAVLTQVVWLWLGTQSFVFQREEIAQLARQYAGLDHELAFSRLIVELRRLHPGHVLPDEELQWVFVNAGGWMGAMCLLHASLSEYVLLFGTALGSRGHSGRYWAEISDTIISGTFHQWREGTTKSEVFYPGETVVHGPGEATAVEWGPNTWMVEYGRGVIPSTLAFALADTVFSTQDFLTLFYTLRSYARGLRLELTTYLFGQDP
How it was run: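 CEREP selectivity panel: percent inhibition of control specific binding at 10 µM.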

[6] = Genotoxicity in micronucleus (unknown origin) at 5 to 950 ug/ml
How it was run: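 Ames II and micronucleus tests, Ames over 3–1000 µg/mL and MNT over 5–950 µg/mL. Each run with and without metabolic activation by human liver microsome preparations.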

[7] = Distribution coefficient, log D of the compound at pH 7.4; type: physicochemical; conditions: octanol/water
[8] = Solubility of the compound in water; type: physicochemical
[9] = AUC in OF1 mouse brain at 10 mg/kg, po; type: ADME, organism-based; set-up: dose 10 mg/kg, route oral; how it was run: as §1

- metabolised [1]: < 5%
- Stability [2]: Stable
- Stability [3]: Stable
- half-life [4]: 3.8 h
- inhibition [5]: 53%
- logD [7]: 0.15
- solubility [8]: 1100 µg/mL (≈ 2960 µM)
- AUC [9]: 1200 ng·h/mL
SMILES: Cc1cc(N2CC[C@H](N3CCC[C@@H]3C)C2)ccc1NC(=O)C1CCOCC1
- Activity [6]: Non-toxic
